What is called IC50 is the concentration that gives 50% inhibition. In general, inhibition refers to how much of the control response was suppressed.

The target of one data set is T1, Coagulation factor XII (Homo sapiens, UniProt P00748).
T1 sequence (P00748 whole entry): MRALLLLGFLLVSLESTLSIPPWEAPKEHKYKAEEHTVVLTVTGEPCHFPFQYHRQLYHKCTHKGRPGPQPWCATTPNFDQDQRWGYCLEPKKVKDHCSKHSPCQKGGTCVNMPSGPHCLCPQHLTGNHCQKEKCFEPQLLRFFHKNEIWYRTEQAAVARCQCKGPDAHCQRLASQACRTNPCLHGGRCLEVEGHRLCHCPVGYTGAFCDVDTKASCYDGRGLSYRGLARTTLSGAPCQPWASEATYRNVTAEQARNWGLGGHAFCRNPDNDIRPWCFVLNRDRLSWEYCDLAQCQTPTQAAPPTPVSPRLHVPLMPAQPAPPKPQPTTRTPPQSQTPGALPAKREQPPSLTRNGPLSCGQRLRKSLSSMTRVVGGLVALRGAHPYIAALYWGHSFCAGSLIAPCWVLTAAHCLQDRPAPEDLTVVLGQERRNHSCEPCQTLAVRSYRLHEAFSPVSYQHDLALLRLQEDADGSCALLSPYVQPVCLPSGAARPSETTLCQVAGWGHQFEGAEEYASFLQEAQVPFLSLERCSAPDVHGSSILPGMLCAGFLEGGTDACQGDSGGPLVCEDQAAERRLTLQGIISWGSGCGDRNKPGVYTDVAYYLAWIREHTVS
The data set is described as follows: Inhibition of human coagulation factor XIIA using Boc-Gln-Gly-Arg-AMC as fluorogenic substrate measured at 1 min interval for 1 hr by fluorometric assay.

The next data set is filed under the species Homo sapiens. In words: Selectivity index, ratio of IC50 for inhibition of human coagulation factor alpha-thrombin using Boc-Val-Pro-Arg-AMC as fluorogenic substrate to IC50 for inhibition of human coagulation factor XIIA using Boc-Gln-Gly-Arg-AMC as fluorogenic substrate incubated for 1 hr by fluorometric assay.
Data set [1] addresses T2, Coagulation factor XII (Homo sapiens) (UniProt P00748).
T2 sequence (whole entry): T1 sequence (P00748 whole entry)
In words: Time dependent inhibition of human coagulation factor XIIA using Boc-Gln-Gly-Arg-AMC as fluorogenic substrate at 0.5 to 132 uM by fluorescence assay. As to conditions: dose 0.0005-132 µM, in the assay text read “0.5 nM to 132 uM” for “0.5 to 132 uM”. A digest of the protocol: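 Buffer: Tris-Cl pH 7.4 with NaCl, MgCl2, CaCl2, 0.1% BSA and 0.01% Triton X-100. Fluorescence (ex 355/em 460 nm) read kinetically every 87 s for up to 180 min. IC50 calculated at each time point and plotted against time.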

Another data set deals with HepG2. In words: Cytotoxicity against human HepG2 cells assessed as reduction in cell viability at 100 uM incubated for 48 hrs by alamar blue assay relative to control. Type of data set: cell-based. To be noted: hepg2, 48 h. Background: Alamar Blue is a resazurin reagent that responds to reducing activity.
Data set [2] has as its system Plasma. In words: Antiplatelet activity in […] assessed as inhibition of MDA-MB-231-induced platelet aggregation at 0.1 to 10 uM by light transmission aggregometry. Format: functional. As to conditions: Homo sapiens, dose 0.1-10 µM.
Another data set addresses T3, Monoglyceride lipase (Homo sapiens, UniProt Q99685).
T3 sequence (Q99685 whole entry): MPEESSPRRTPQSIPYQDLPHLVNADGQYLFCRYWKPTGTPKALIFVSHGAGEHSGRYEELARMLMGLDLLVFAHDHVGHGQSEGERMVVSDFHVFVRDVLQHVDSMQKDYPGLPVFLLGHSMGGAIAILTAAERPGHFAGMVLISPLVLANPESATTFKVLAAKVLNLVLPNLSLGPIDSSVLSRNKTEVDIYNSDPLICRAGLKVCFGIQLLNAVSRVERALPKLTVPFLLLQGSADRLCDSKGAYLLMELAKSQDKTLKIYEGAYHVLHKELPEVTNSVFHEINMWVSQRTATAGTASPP
In words: Inhibition of human recombinant MAGL using 1,3-dihydroxypropan-2-yl 4-pyren-1-ylbutanoate as substrate measured after 45 mins by reverse-phase HPLC-based fluorescence assay.

The target of data set [3] is T2, Coagulation factor XII (Homo sapiens). In words: Inhibition of human coagulation factor XIIA in presence of Boc-Gln-Gly-Arg-AMC as fluorogenic substrate at 1 uM measured at 1 min interval for 1 hr by fluorometric assay relative to control. The method in brief:
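Screening of crude microscale amide-coupling products. Conversion was measured by 1H NMR and product content normalised to 76 µmol/L in DMSO, then tested at 1 µM and 100 nM in the fluorogenic FXIIa or thrombin assay. A 0-conversion reaction served as blank. Percent inhibition is from triplicates.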

The target of the next data set is Prothrombin (Homo sapiens, UniProt P00734). The data set is described as follows: Inhibition of human coagulation factor alpha-thrombin using Boc-Val-Pro-Arg-AMC as fluorogenic substrate measured at 1 min interval for 1 hr by fluorometric assay.
Data set [4] concerns the target T2, Coagulation factor XII (Homo sapiens). In words: Binding affinity to human plasma coagulation factor XIIA assessed as compound-adduct formation at molar ratio of 1:20 preincubated for 4 mins followed by desalination and measured after 5 mins by SEC/ESI-TOF mass spectra analysis. Format: cell-free. A digest of the protocol:
(§1)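 β-FXIIa incubated with inhibitor at a 1:20 molar ratio, then size-exclusion chromatography coupled to ESI-MS to measure the mass of enzyme–inhibitor complexes. Further runs checked complex stability to probe reversibility.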
(In gel filtration, larger molecules generally elute earlier.)

Data set [5] shares this target. The data set is described as follows: Binding affinity to human plasma coagulation factor XIIA assessed as compound-adduct formation at molar ratio of 1:20 preincubated for 4 mins followed by desalination and measured after 120 mins by SEC/ESI-TOF mass spectra analysis. Format: cell-free. A digest of the protocol:
as §1

The test system of data set [6] is Plasma. In words: Antiplatelet activity in human platelet-rich plasma assessed as inhibition of TRAP6 induced platelet activation by measuring reduction in ATP release at 10 uM preincubated for 20 mins followed by TRAP6 addition and measured after 10 mins by luciferin-based luminescence assay. Type of data set: functional, cell-free. As to conditions: time 30.0 min. The method in brief: (§2)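 Platelet activation measured as dense-granule ATP release by firefly luciferase bioluminescence. Compound-treated platelets were activated with MDA-MB-231 cells, thrombin or TRAP-6. TRAP-6-induced signal was set as 100%. Triplicate, mean ± SD.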

For data set [7], the system named is Plasma. The data set is described as follows: Antiplatelet activity in […] assessed as inhibition of MDA-MB-231-induced platelet aggregation at 100 nM by light transmission aggregometry. Type of data set: functional. As to conditions: Homo sapiens.
Data set [8] concerns Plasma. In words: Antiplatelet activity in human platelet-rich plasma assessed as inhibition of thrombin induced platelet activation by measuring reduction in ATP release preincubated for 20 mins followed by thrombin addition and measured after 10 mins by luciferin-based luminescence assay. Type of data set: functional, cell-free. To be noted: time 30.0 min. The method in brief: as §2

Data set [9] deals with Plasma. In words: Antiplatelet activity in […] assessed as inhibition of MDA-MB-231-induced platelet aggregation by light transmission aggregometry. Format: functional. To be noted: Homo sapiens, dose 0.1-10 µM.
Data set [10] concerns Plasma. In words: Antiplatelet activity in […] assessed as inhibition of MDA-MB-231-induced platelet aggregation at 1 uM by light transmission aggregometry. As to conditions: Homo sapiens. Format: functional.
For data set [11], the system named is Plasma. The data set is described as follows: Antiplatelet activity in […] assessed as inhibition of thrombin-induced platelet aggregation at 1 to 10 uM by light transmission aggregometry. Type of data set: functional. As to conditions: Homo sapiens, dose 1-10 µM.
The subject of data set [12] is Plasma. The data set is described as follows: Antiplatelet activity in […] assessed as inhibition of MDA-MB-231-induced platelet aggregation at 10 uM by light transmission aggregometry. Type of data set: functional. As to conditions: Homo sapiens.
Data set [13] has as its system Plasma. The data set is described as follows: Antiplatelet activity in human platelet-rich plasma assessed as inhibition of TRAP6 induced platelet activation by measuring reduction in ATP release at 1 uM preincubated for 20 mins followed by TRAP6 addition and measured after 10 mins by luciferin-based luminescence assay. As to conditions: time 30.0 min. Type of data set: functional, cell-free. A digest of the protocol: as §2

The source made the active and inactive calls. The rule behind the calls is not given here.

Regarding `Nc1nc(-c2ccccn2)nn1C(=O)c1cccc2ccccc12`, the IC50 against Coagulation factor XII was 29 nM; on Monoglyceride lipase, more than 5000 nM; against Prothrombin, 375 nM. The Ratio IC50 in the data set listed under Homo sapiens turned out to be 13. Also, in data set [1], the TDI result was “Active”. Besides, in the data set with HepG2, the Activity turned out to be 8%. Also, the inhibition result in the data set on Plasma [2] is “inactive”. In addition, the inhibition in data set [3] came to 98%.
Turning to `Nc1nc(-c2ccccn2)nn1C(=O)c1ccc2ccccc2c1`, the outcome in [4] and in data set [5] was inactive. Also, the IC50 is 138 nM against Coagulation factor XII, more than 5000 nM on Monoglyceride lipase and 27 nM on Prothrombin. For the same compound, the inhibition result with Plasma [6], with Plasma [10], in the data set with Plasma [11] and in the data set on Plasma [12] was “Active” in each case. For the same compound, the inhibition result with Plasma [7] and with Plasma [13] was “inactive” each time. Besides, the inhibition entry was “Dose-dependent effect” with Plasma [8], “Dose-dependent effect” with Plasma [9] and 77% in [3]. Also, in the data set on HepG2, the Activity is on record as 25%.

These data come from ChEMBL document CHEMBL4673255, “Acylated 1H-1,2,4-Triazol-5-amines Targeting Human Coagulation Factor XIIa and Thrombin: Conventional and Microscale Synthesis, Anticoagulant Properties, and Mechanism of Action” (J Med Chem, 2020).
